# Where “and” joins values, the source holds several entries; their conditions need not be identical. Equal values may be shown once.
# How the values were obtained:
# Mus musculus [1] = assay: Median survival time of treated group / untreated group, when 20 mg/kg compound is administered intraperitoneally in L1210 leukemic mice; assay type: functional; details: route intraperitoneal
# Procedure, shortened: (§1)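 Male 3-month-old B6D2F1 mice, 10⁵ L1210 cells ip on day 0. Compound was given ip on days 1, 5 and 9 in aqueous 20% Tween 80 (0.1–0.2 mL per 20 g), 8 mice per group. Twelve vehicle controls. Daily mortality with autopsy to assign leukemic versus toxic death. I = treated MST × 100/control MST. Wilcoxon test, p < 0.05; active if I > 125 and p < 0.05.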
# [2] = Lethal dose in L1210 leukemic mice, by administering compound intraperitoneally; assay type: toxicity, organism-based; details: mouse, in vivo, ip
# Procedure, shortened: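 Male B6D2F1 mice (3 months old) received 10⁵ L1210 leukemia cells ip on day 0. One day later they were given compound ip. Mortality was recorded daily for 9 days and the acute LD50 expressed in mg/kg.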
# Mus musculus [3] = assay: Median survival time of treated group / untreated group, when 25 mg/kg compound is administered intraperitoneally in L1210 leukemic mice; assay type: functional; details: route intraperitoneal; procedure, shortened: as §1
# Mus musculus [4] = assay: MST of mitomycin 2 mg/kg treated group x 100/MST of untreated control group at a dose of 25 mg/kg in L1210 leukemic mice; assay type: functional
# Procedure, shortened: (§2)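 Reference group of 8 B6D2F1 mice bearing ip-grafted 10⁵ L1210 cells (day 0), given mitomycin 2 mg/kg in distilled water ip on days 1, 5 and 9. Controls were 12 mice given vehicle only. Mortality was followed daily with autopsy. Ref I = mitomycin-group MST × 100/control MST, run alongside each test experiment.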
# Mus musculus [5] = assay: MST of mitomycin 2 mg/kg treated group x 100/MST of untreated control group at a dose of 20 mg/kg in L1210 leukemic mice; assay type: functional; procedure, shortened: as §2
# [6] = Ratio, I x 100/ref I at a dose of 20 mg/kg in L1210 leukemic mice; assay type: functional
# Procedure, shortened: (§3)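 Male B6D2F1 mice, 3 months old, received 10^5 L1210 cells ip on day 0. Dosing was ip on days 1, 5 and 9 in 20% aqueous Tween 80, 0.1–0.2 mL per 20 g, with 8 mice per group. There were 12 vehicle controls and 8 mice given mitomycin 2 mg/kg ip in water. Daily mortality was recorded, with autopsies. Ratio = treated-group MST ×100/reference-group MST; Wilcoxon, p<0.05.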
# [7] = Ratio, I x 100/ref I at a dose of 25 mg/kg in L1210 leukemic mice; assay type: functional; procedure, shortened: as §3
# Mus musculus [8] = assay: Median survival time of treated group / untreated group, when 65 mg/kg compound is administered intraperitoneally in L1210 leukemic mic; assay type: functional; details: route intraperitoneal; procedure, shortened: as §1
# [9] = Ratio of acute lethal dose to the efficient dose 40 mg/kg; assay type: functional
# Procedure, shortened: (§4)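 Ratio of acute LD50 to efficient dose. LD50 came from single ip dosing one day after ip grafting of 10⁵ L1210 cells in B6D2F1 mice, with 9-day mortality. The efficient dose came from ip treatment on days 1, 5 and 9 in the median-survival test.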
# Mus musculus [10] = assay: MST of mitomycin 2 mg/kg treated group x 100/MST of untreated control group at a dose of 65 mg/kg in L1210 leukemic mice; assay type: functional; procedure, shortened: as §2
# [11] = Ratio, I x 100/ref I at a dose of 65 mg/kg in L1210 leukemic mice; assay type: functional; procedure, shortened: as §3
# [12] = Ratio of acute lethal dose to the efficient dose 30 mg/kg; assay type: functional; procedure, shortened: as §4
# [13] = Ratio, I x 100/ref I at a dose of 35 mg/kg in L1210 leukemic mice; assay type: functional; procedure, shortened: as §3
# Mus musculus [14] = assay: MST of mitomycin 2 mg/kg treated group x 100/MST of untreated control group at a dose of 40 mg/kg in L1210 leukemic mice; assay type: functional; procedure, shortened: as §2
# [15] = Ratio of acute lethal dose to the efficient dose 35 mg/kg; assay type: functional; procedure, shortened: as §4
# [16] = Ratio, I x 100/ref I at a dose of 40 mg/kg in L1210 leukemic mice; assay type: functional; procedure, shortened: as §3
# [17] = Ratio of acute lethal dose to the efficient dose 65 mg/kg; assay type: functional; procedure, shortened: as §4
# Mus musculus [18] = assay: Median survival time of treated group / untreated group, when 40 mg/kg compound is administered intraperitoneally in L1210 leukemic mice; assay type: functional; details: route intraperitoneal; procedure, shortened: as §1
# Mus musculus [19] = assay: MST of mitomycin 2 mg/kg treated group x 100/MST of untreated control group at a dose of 35 mg/kg in L1210 leukemic mice; assay type: functional; procedure, shortened: as §2
# Mus musculus [20] = assay: Median survival time of treated group / untreated group, when 35 mg/kg compound is administered intraperitoneally in L1210 leukemic mice; assay type: functional; details: route intraperitoneal; procedure, shortened: as §1
# Mus musculus [21] = assay: MST of mitomycin 2 mg/kg treated group x 100/MST of untreated control group at a dose of 100 mg/kg in L1210 leukemic mice; assay type: functional; procedure, shortened: as §2
# Mus musculus [22] = assay: Median survival time of treated group / untreated group, when 15 mg/kg compound is administered intraperitoneally in L1210 leukemic mice; assay type: functional; details: route intraperitoneal; procedure, shortened: as §1
# [23] = Ratio, I x 100/ref I at a dose of 15 mg/kg in L1210 leukemic mice; assay type: functional; procedure, shortened: as §3
# [24] = Ratio, I x 100/ref I at a dose of 30 mg/kg in L1210 leukemic mice; assay type: functional; procedure, shortened: as §3
# Mus musculus [25] = assay: MST of mitomycin 2 mg/kg treated group x 100/MST of untreated control group at a dose of 50 mg/kg in L1210 leukemic mice; assay type: functional; procedure, shortened: as §2
# Mus musculus [26] = assay: Median survival time of treated group / untreated group, when 50 mg/kg compound administered intraperitoneally in L1210 leukemic mice; assay type: functional; details: route intraperitoneal; procedure, shortened: as §1
# Mus musculus [27] = assay: MST of mitomycin 2 mg/kg treated group x 100/MST of untreated control group at a dose of 30 mg/kg in L1210 leukemic mice; assay type: functional; procedure, shortened: as §2
# [28] = Ratio, I x 100/ref I at a dose of 100 mg/kg in L1210 leukemic mice; assay type: functional; procedure, shortened: as §3
# Mus musculus [29] = assay: Median survival time of treated group / untreated group, when 30 mg/kg compound is administered intraperitoneally in L1210 leukemic mice; assay type: functional; details: route intraperitoneal; procedure, shortened: as §1
# [30] = Ratio, I x 100/ref I at a dose of 50 mg/kg in L1210 leukemic mice; assay type: functional; procedure, shortened: as §3
# Mus musculus [31] = assay: MST of mitomycin 2 mg/kg treated group x 100/MST of untreated control group at a dose of 15 mg/kg in L1210 leukemic mice; assay type: functional; procedure, shortened: as §2
structure (smiles),measurement,setting,value
CC(C)NC(=O)OCc1c(COC(=O)NC(C)C)c(-c2ccsc2)n2c1CCC2,Oncostatic index,Mus musculus [1],100
same,LD50,[2],65 mg/kg
same,Oncostatic index,Mus musculus [3],117
same,Ref I oncostatic index,Mus musculus [4],162
same,Ref I oncostatic index,Mus musculus [5],139
same,Ratio,[6],72
same,Ratio,[7],72
CNC(=O)OCc1c(COC(=O)NC)c(-c2cccs2)n2c1CCC2,Oncostatic index,Mus musculus [8],125
same,Ratio,[9],3
same,Ref I oncostatic index,Mus musculus [10],125
same,Ratio,[11],100
same,Ratio,[12],1.7
same,LD50,[2],120 mg/kg
same,Ratio,[13],100
same,Ref I oncostatic index,Mus musculus [14],138
same,Ratio,[15],3.4
same,Ratio,[16],100
same,Ratio,[17],1.8
same,Oncostatic index,Mus musculus [18],138
same,Ref I oncostatic index,Mus musculus [19],167
same,Oncostatic index,Mus musculus [20],167
CC(=O)OCc1c(COC(C)=O)c(-c2cccs2)n2c1CCC2,Ref I oncostatic index,Mus musculus [21],125
same,Oncostatic index,Mus musculus [22],100
same,LD50,[2],80 mg/kg
same,Ratio,[23],83
same,Ratio,[24],86
same,Ref I oncostatic index,Mus musculus [25],136
same,Oncostatic index,Mus musculus [26],117
same,Ref I oncostatic index,Mus musculus [27],140
same,Ratio,[28],80
same,Oncostatic index,Mus musculus [29],114 and 100
same,Ratio,[30],92
same,Ref I oncostatic index,Mus musculus [31],121

# Source: ChEMBL document CHEMBL1124400, “Synthesis and evaluation of antileukemic activity of 5-thienyl- or 5-(2-furyl)-2,3-dihydro-6,7-bis(hydroxymethyl)-1H-pyrrolizine bis(alkylcarbamates) and derivatives” (J Med Chem, 1989)
